Measurements taken from ChEMBL document CHEMBL3784963, “Synthesis, cytotoxic activity evaluation and HQSAR study of novel isosteviol derivatives as potential anticancer agents” (Eur J Med Chem, 2016).

Legend:
Type in all cases: functional, cell-based
[1] = Cytotoxicity against human HGC27 cells assessed as growth inhibition after 72 hrs by MTT assay; details: HGC-27, 72 h
Outline: (§1)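 MTT cytotoxicity assay on three human cancer cell lines: HCT-116 (colon carcinoma), HGC-27 (gastric carcinoma) and JEKO-1 (mantle cell lymphoma).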

[2] = Cytotoxicity against human HCT116 cells assessed as growth inhibition after 72 hrs by MTT assay; details: HCT-116, 72 h; outline: as §1
[3] = Cytotoxicity against human JeKo1 cells assessed as growth inhibition after 72 hrs by MTT assay; details: JeKo-1, 72 h; outline: as §1

| SMILES | IC50 [1] [µM] | IC50 [2] [µM] | IC50 [3] [µM] |
| --- | --- | --- | --- |
| CCOC(=O)[C@]1(C)CCC[C@@]2(C)[C@@H]3CC[C@@]4(C)C[C@]3(CC[C@@H]21)[C@H](CO)[C@H]4N | 5.83 | 4.89 | 3.54 |
| C[C@@]12CC[C@@H]3[C@@](CC[C@H]4[C@@]3(C)CCC[C@@]4(C)C(=O)O)(CC1=O)C2 [ISOSTEVIOL] | > 100 | > 100 | > 100 |
| CCOC(=O)[C@]1(C)CCC[C@@]2(C)[C@@H]3CC[C@@]4(C)C[C@]3(CC[C@@H]21)[C@H](CO)[C@H]4NC(=S)Nc1ccc(Cl)cc1Cl | 4.78 | 4.02 | 27.3 |
| CCOC(=O)[C@]1(C)CCC[C@@]2(C)[C@@H]3CC[C@@]4(C)C[C@]3(CC[C@@H]21)[C@H](CO)[C@H]4NC(=S)Nc1ccc(Br)cc1 | 2.98 | 2.21 | 6.73 |
| CCOC(=O)[C@]1(C)CCC[C@@]2(C)[C@@H]3CC[C@@]4(C)C[C@]3(CC[C@@H]21)[C@H](CO)[C@H]4NC(=S)Nc1cccc([N+](=O)[O-])c1 | 2.38 | 1.88 | 5.26 |
| C=C[C@]12CC[C@H]3[C@@](C)(CCC[C@@]3(C)C(=O)OCC)[C@@H]1CC[C@](C)(CN=C=S)C2 | 11.5 | 4.14 | 5.43 |
| CCOC(=O)[C@]1(C)CCC[C@@]2(C)[C@@H]3CC[C@@]4(C)C[C@]3(CC[C@@H]21)C[C@H]4NC(=S)NC1CCCCC1 | 92.2 | 82.6 | 94.8 |
| CCOC(=O)[C@]1(C)CCC[C@@]2(C)[C@@H]3CC[C@@]4(C)C[C@]3(CC[C@@H]21)[C@H](CO)[C@H]4NC(=S)Nc1ccc(F)cc1 | 4.92 | 4.76 | 23.7 |
| CCOC(=O)[C@]1(C)CCC[C@@]2(C)[C@@H]3CC[C@@]4(C)C[C@]3(CC[C@@H]21)[C@H](COC(C)=O)[C@H]4NC(C)=O | 20.5 | 20.1 | 60.6 |
| CCOC(=O)[C@]1(C)CCC[C@@]2(C)[C@@H]3CC[C@@]4(C)C[C@]3(CC[C@@H]21)[C@H](CO)[C@H]4NC(=S)Nc1ccccc1Br | 15.6 | 20.9 | 14 |
| C=C[C@]12CC[C@H]3[C@@](C)(CCC[C@@]3(C)C(=O)OCC)[C@@H]1CC[C@](C)(CN)C2 | 3.02 | 2.46 | 2.16 |
| CCOC(=O)[C@]1(C)CCC[C@@]2(C)[C@@H]3CC[C@@]4(C)C[C@]3(CC[C@@H]21)[C@H](CO)[C@H]4NC(=S)Nc1ccc([N+](=O)[O-])cc1 | 2.35 | 1.45 | 3.54 |
| CCOC(=O)[C@]1(C)CCC[C@@]2(C)[C@@H]3CC[C@@]4(C)C[C@]3(CC[C@@H]21)[C@H](CO)[C@H]4NC(=S)Nc1ccccc1[N+](=O)[O-] | 22.8 | 11.7 | 26.9 |
| CCOC(=O)[C@]1(C)CCC[C@@]2(C)[C@@H]3CC[C@@]4(C)C[C@]3(CC[C@@H]21)[C@H](CO)[C@H]4NC(=S)Nc1ccccc1C | 5.04 | 4.78 | 24.7 |
| CCOC(=O)[C@]1(C)CCC[C@@]2(C)[C@@H]3CC[C@@]4(C)C[C@]3(CC[C@@H]21)[C@H](CO)[C@H]4NC(C)=O | 18 | 15.2 | 62 |
| CCOC(=O)[C@]1(C)CCC[C@@]2(C)[C@@H]3CC[C@@]4(C)C[C@]3(CC[C@@H]21)[C@H](CO)[C@H]4NC(=S)Nc1ccccc1F | 7.38 | 4.85 | 35.7 |
| CCOC(=O)[C@]1(C)CCC[C@@]2(C)[C@@H]3CC[C@@]4(C)C[C@]3(CC[C@@H]21)C[C@H]4N=C=S | 11.6 | 6.96 | 38.3 |
| CCOC(=O)[C@]1(C)CCC[C@@]2(C)[C@@H]3CC[C@@]4(C)C[C@]3(CC[C@@H]21)[C@H](CO)[C@H]4NC(=S)Nc1ccc(OC)cc1 | 7.72 | 4.57 | 40.3 |

| SMILES | IC50 [1] [µM] | IC50 [2] [µM] | IC50 [3] [µM] |
| --- | --- | --- | --- |
| CCOC(=O)[C@]1(C)CCC[C@@]2(C)[C@@H]3CC[C@@]4(C)C[C@]3(CC[C@@H]21)[C@H](CO)[C@H]4N=C=S | 7.7 | 4.45 | 30.1 |
| CCOC(=O)[C@]1(C)CCC[C@@]2(C)[C@@H]3CC[C@@]4(C)C[C@]3(CC[C@@H]21)[C@H](CO)[C@H]4NC(=S)Nc1cccc(Br)c1 | 9.15 | 4.17 | 27.3 |
| CCOC(=O)[C@]1(C)CCC[C@@]2(C)[C@@H]3CC[C@@]4(C)C[C@]3(CC[C@@H]21)[C@H](CO)[C@H]4NC(=S)Nc1ccc(C)cc1 | 5.53 | 5.62 | 30.2 |
| CCOC(=O)[C@]1(C)CCC[C@@]2(C)[C@@H]3CC[C@@]4(C)C[C@]3(CC[C@@H]21)[C@H](CO)[C@H]4NC(=S)Nc1cccc(OC)c1 | 7.21 | 3.84 | 31.9 |
| C=C[C@]12CC[C@H]3[C@@](C)(CCC[C@@]3(C)C(=O)OCC)[C@@H]1CC[C@](C)(CNC(=S)Nc1ccccc1)C2 | 6.69 | 3.47 | 2.77 |
| CCOC(=O)[C@]1(C)CCC[C@@]2(C)[C@@H]3CC[C@@]4(C)C[C@]3(CC[C@@H]21)[C@H](CO)[C@H]4NC(=S)Nc1cccc(F)c1 | 4.98 | 4.91 | 28.9 |
| CCOC(=O)[C@]1(C)CCC[C@@]2(C)[C@@H]3CC[C@@]4(C)C[C@]3(CC[C@@H]21)[C@H](CO)[C@H]4NC(=S)Nc1ccc(Cl)cc1 | 3.33 | 4.41 | 5.76 |
| CCOC(=O)[C@]1(C)CCC[C@@]2(C)[C@@H]3CC[C@@]4(C)C[C@]3(CC[C@@H]21)[C@H](CO)[C@H]4NC(=S)Nc1cccc(Cl)c1 | 5.46 | 2.75 | 20.5 |
| CCOC(=O)[C@]1(C)CCC[C@@]2(C)[C@@H]3CC[C@@]4(C)C[C@]3(CC[C@@H]21)[C@H](CO)[C@H]4NC(=S)Nc1cccc(C)c1 | 4.36 | 4.63 | 20.8 |
| CCOC(=O)[C@]1(C)CCC[C@@]2(C)[C@@H]3CC[C@@]4(C)C[C@]3(CC[C@@H]21)[C@H](CO)[C@H]4NC(=S)Nc1ccccc1OC | 9.02 | 5.4 | 28.3 |
| CCOC(=O)[C@]1(C)CCC[C@@]2(C)[C@@H]3CC[C@@]4(C)C[C@]3(CC[C@@H]21)[C@H](CO)[C@H]4NC(=S)Nc1ccccc1 | 5.16 | 5.79 | 27.3 |
| CCOC(=O)[C@]1(C)CCC[C@@]2(C)[C@@H]3CC[C@@]4(C)C[C@]3(CC[C@@H]21)C[C@H]4NC(=S)N[C@@H](C)c1ccccc1 | 18.2 | 6.63 | 15.2 |
| CCOC(=O)[C@]1(C)CCC[C@@]2(C)[C@@H]3CC[C@@]4(C)C[C@]3(CC[C@@H]21)C[C@H]4N | 2.6 | 5.08 | 2.2 |
| CCOC(=O)[C@]1(C)CCC[C@@]2(C)[C@@H]3CC[C@@]4(C)C[C@]3(CC[C@@H]21)[C@H](CO)[C@H]4NC(=S)Nc1c(C)cccc1C | 8.9 | 4.54 | 21.1 |
| CCOC(=O)[C@]1(C)CCC[C@@]2(C)[C@@H]3CC[C@@]4(C)C[C@]3(CC[C@@H]21)C[C@H]4NC(=S)Nc1ccccc1 | 13.8 | 8.66 | 21.5 |
| CCOC(=O)[C@]1(C)CCC[C@@]2(C)[C@@H]3CC[C@@]4(C)C[C@]3(CC[C@@H]21)[C@H](CO)[C@@H]4N | 7.25 | 4.9 | 2.47 |
| CCOC(=O)[C@]1(C)CCC[C@@]2(C)[C@@H]3CC[C@@]4(C)C[C@]3(CC[C@@H]21)[C@H](CO)[C@H]4NC(=S)Nc1ccccc1Cl | 8.98 | 7.23 | 40.7 |
| CCOC(=O)[C@]1(C)CCC[C@@]2(C)[C@@H]3CC[C@@]4(C)C[C@]3(CC[C@@H]21)C[C@H]4NC(=S)NNC(=O)c1ccccc1 | 26.2 | 15.1 | 56.8 |
